Results reported in the EternaBench riboswitch data.

Test system: MS2 coat protein
Assay: apparent Kd, MS2 coat protein; higher = weaker binding; RNA-MaP array; FMN 200 µM where present
In short: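 The titrant was SNAP-549-labelled MS2 coat protein, run from 0.7 or 1.5 nM in doubling steps to 3 µM. It was applied to designs transcribed by stalled E. coli RNA polymerase on Illumina sequencing-chip clusters, without ligand first and then with constant ligand, in 100 mM Tris-HCl pH 7.5, 80 mM KCl, 4 mM MgCl2, BSA, DTT, yeast tRNA and Tween-20. The apparent Kd is the median of filtered per-cluster binding-curve fits, with green signal normalised to red-channel RNA signal and control-cluster median Fmax.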

[1] = designed as: ON switch for flavin mononucleotide, no ligand
[2] = ligand present: flavin mononucleotide, designed as: ON switch for flavin mononucleotide
[3] = designed as: OFF switch for flavin mononucleotide, no ligand
[4] = ligand present: flavin mononucleotide, designed as: OFF switch for flavin mononucleotide

Row | Sequence | apparent Kd [1] | apparent Kd [2] | apparent Kd [3] | apparent Kd [4]
1 | AUGGUUGUCGUAGGAUAUGUAGGAUAUUCCUACAUGAGGAUCACCCAUGUUCGCAUGGAAGAAGGACGGAAGGACGAUGACCAU | 194 nM | 132 nM |  | 
2 | AUGUACCGGUGAGGAUAUUUUUAAUAGAGCUUUAUGAUAUACAUGAGGAUCACCCAUGUUACUUUAAAGAAGGCAUCGGAUUAA |  |  | 19 nM | 14 nM
3 | AUGUAGGUAGGAUAUGCAUAGAUAUACAUUCAUGUGGAUUUACAUGAGGAUCACCCAUGUAGAAGGACCUAAAA |  |  | 34.1 nM | 107 nM
4 | AUGUAUCGCCUCGAGGAUAUCCUGUCAUGCACAUGAGGAUCACCCAUGUAAGAGCGAGUUUAAUGGGAGAAGGCGAGUUCUCGGU | 111 nM | 35 nM |  | 
5 | AUGUGCCUAGGAUAUACAUGAGGAUCACCCAUGUUAACACUGCAAUCAAGUUAAUAUUGUAGAAGGAGGUGUAA |  |  | 27.6 nM | 27.5 nM
6 | AUGUUACAUGAGGAUCACCCAUGUGAGGAUAUGUGUAUCCCUAAAAAAGUGUGGGACCAUAGAAGGUACUUGGA |  |  | 59.2 nM | 58.6 nM
7 | AUGUUGAGCAGUGUAUUAAGAUCACAUGAGGAUCACCCAUGUAGAAGGUAUGAGCUGAUCGCUCAUAAGGAUAUACAUCACUGC |  |  | 69.9 nM | 119 nM
8 | AUUAAAACAUAGGAUAUCGAAUUUAUUAUUUAACGAGAAGGAUGAACAUGAGGAUCACCCAUGUGGUAUCAUGG |  |  | 149 nM | 308 nM
9 | AUUAAUUUGUAGAAGGACGACUAUUAAUAUUUCGUAGGAUAUACUAUUUACAUGAGGAUCACCCAUGUUUAAAUGGAACAAUGU |  |  | 8.1 nM | 11.8 nM
10 | AUUAUGACCGAGUUAAGCUUCAAAACAUGAGGAUCACCCAUGUAGGAUAUCAGCACGAUAAGUGCUGAGAAGGACAUCUCGGUC |  |  | 13.5 nM | 15.5 nM
11 | AUUAUGUUAGGAUAUGCUUAUGGUGGAUAGUCCAGUGUGGUGCAGAAGGGACAUGAGGAUCACCCAUGUGCUGA |  |  | 53.8 nM | 60.6 nM
12 | AUUAUUAAAGUGAGGAUAUCUAGAGCUUCGGCUCUAGAGAAGGCACAUGAGGAUCACCCAUGUCUCAAUUAUUA |  |  | 18.5 nM | 59.4 nM
13 | AUUCUUGGGCAAGGAUAUCCUGUGCGGUUCCGGCUCGUGUCUGUCACAUGAGGAUCACCCAUGUGGGAGAAGGUGCCUGCGGUC |  |  | 6.86 nM | 7.2 nM
14 | AUUGUAGGAGGAUAUACAUGAGGAUCACCCAUGUCGUCCCAGGAGGACACCUUCCCAUGUAGAAGGCCUGGGAC |  |  | 31.4 nM | 19.3 nM
15 | AUUGUAUGGAAAGGAUAUAGAAUAUUAUUUUAACAUGAGGAUCACCCAUGUAACCUUAUGUGUAGCUAGAAGGUUCGUUUGUUA |  |  | 88.2 nM | 97.8 nM
16 | AUUGUGUGAGGAUAUUAGUAGUAAAUGAAUAAAAUUAUUACUGAGAAGGCACAUGAGGAUCACCCAUGUUCCUU |  |  | 19.1 nM | 138 nM
17 | AUUGUGUGAGGAUAUUAGUAGUAGAUGAAUGGAGUUGUGGCUGAGAAGGCACAUGAGGAUCACCCAUGUUCCUU |  |  | 22.3 nM | 25.9 nM
18 | AUUGUUAAGGUAGGAUAUAGUAAAAUGAUUUAGUUAGAAGGAUCUCACAUGAGGAUCACCCAUGUAAGAGGAUCACCCAUGUAU |  |  | 11.1 nM | 9.45 nM
19 | AUUUAAAUGUCAGGAUAUGUCGGUAUAUACUCGGUAGAAGGGAUAAUUAUACUCAAGUACAUGAGGAUCACCCAUGUUAAAUCA | 21.1 nM | 14 nM |  | 
20 | AUUUAAUUUAAUAAGAUCACAUGAGGAUCACCCAUGUAUAUAUAGGAUAUCAGCUCGAUUAGAGCUGAGAAGGAUAUAUACUAU |  |  | 383 nM | 322 nM
21 | AUUUAAUUUAAUAAGAUCACAUGAGGAUCACCCAUGUUAUAAUAGGAUAUCAGCUCGUGUAGAGCUGAGAAGGAUUAUAACAUG |  |  | 66.3 nM | 35.1 nM

Row | Sequence | apparent Kd [1] | apparent Kd [2] | apparent Kd [3] | apparent Kd [4]
22 | AUUUAUGGCCAGAAGGACAUGAGGAUCACCCAUGUAGGAUAUGGACGAUUUUGCUCGACGGUUUGUUAAGGAAGCACCGGUGGU | 12.4 nM | 6.52 nM |  | 
23 | AUUUAUGUCAUAGGAUAUAUAAAUAAAUUUAUAACAUGAGGAUCACCCAUGUACUUUGGUAUGAGGUAGAAGGAUGAUAAGAAU | 49.6 nM | 31.9 nM |  | 
24 | AUUUAUUAGUAAGGAUAUACUAGCGAUUUGCUUGUAGAAGGUACAGUCUUAUGUAUAACAUGUUAACAUGAGGAUCACCCAUGU | 44.4 nM | 27.5 nM |  | 
25 | AUUUAUUUACAGAAGGAGUAUGAUAAUGUUUUACUAGGAUAUGUAUACAUGAGGAUCACCCAUGUUAUUAUAGGUUUUUUAUGU |  |  | 10.3 nM | 7.08 nM
26 | AUUUGAAAGUCAGGAUAUGGUAGAUUAUUCUUAUCAGAAGGGAUUAUUAUACUCAAGUACAUGAGGAUCACCCAUGUUAAAUCA | 22.6 nM | 13 nM |  | 
27 | AUUUUAAUAUAGGAUAUCGAAUUUAUUAUUUAACGAGAAGGAUAAACAUGAGGAUCACCCAUGUGGUAUCAUGG |  |  | 126 nM | 117 nM
28 | AUUUUAAUGUCAGGAUAUAUUAGUUUUUACAUAGUAGAAGGGAUAAUUAUACUCAUGUACAUGAGGAUCACCCAUGUUAAAUAU | 139 nM | 44.5 nM |  | 
29 | AUUUUAAUGUCAGGAUAUGUUAGUUAAUACAUAGUAGAAGGGAUAAUUAUACUCAUGUACAUGAGGAUCACCCAUGUUAAAUAA | 151 nM | 80.7 nM |  | 
30 | AUUUUAAUGUCAGGAUAUGUUAGUUUAUACAUAGUAGAAGGGAUAAUUAUACUCAUGUACAUGAGGAUCACCCAUGUUAAAUAA | 163 nM | 98.1 nM |  | 
31 | AUUUUAUAAUAGAAGGAGGACUUCAUGAGGAUCACCCAUGUGUUGGUACUUAGGAUAUGUAAUAACAUGAGGAUCACCCAUGUC | 55.9 nM | 49.8 nM |  | 
32 | AUUUUGUCAGGAUAUGACUAGAUGCACGAAAGUGCAUCUACUUAGAAGGGACAUGAGGAUCACCCAUGUAUUCC |  |  | 17.3 nM | 17.8 nM
33 | CAAACAACACAGAAGGCCACGAAGUCCAUGGGUGGAGGAUAUGUGUUAGCUCUGACAUGAGGAUCACCCAUGUCUACGUGAGCU | 5.5 nM | 5.27 nM |  | 
34 | CAACCGUUGCAGAAGGUUAAAUAAUUUCUCAUCUUGUUUACAUGAGGAUCACCCAUGUAUUUGUUGAAGGAUAUGCAAGGGUUG |  |  | 6.96 nM | 6.6 nM
35 | CAAUAACCCUCAUGUACCUGAGGACAUGAGGAUCACCCAUGUAAGGAUAUAGCCAUUAAAUCUAACUAGAAGGUAUAAAUAACC |  |  | 1090 nM | 552 nM
36 | CAAUAUAGCACAGGAUAUGUCUCGUUUACAUGAGGAUCACCCAUGUCCGAAACAGAAGGGUGACCCGAUAUAGGACGUUGGGUG | 121 nM | 28.9 nM |  | 
37 | CAAUUCGCACAGAAGGGUGACAUGAGGAUCACCCAUGUAGCGUGGCACUCAGGAGGAGCCACGCCACAGGAUAUGUGCGGGCAC | 33.4 nM | 33.8 nM |  | 
38 | CAAUUGGCACAGAAGGGUGACAUGAGGAUCACCCAUGUAGCGUGGCACUCAGGAGGAACCACGCCACAGGAUAUGUGCCGGCAC | 88.5 nM | 86.8 nM |  | 
39 | CAAUUUAUAACAGGAUAUGUAAUACAAUAGUAAAUAGAAGGGUUUUAUACAUGAGGAUCACCCAUGUCAUGUGUCAUAAUUACC |  |  | 36.4 nM | 29.5 nM
40 | CAAUUUAUAGCAGGAUAUACAAUACAAUGAUUAGUAGAAGGGUUUAAUACAUGAGGAUCACCCAUGUCAUGUGUCAUAAUAACC |  |  | 31.2 nM | 23.5 nM
41 | CACAAGAAAGUCGAACUAUGUAGGAGAAGGAGUAUAACAUGACAUGAGGAUCACCCAUGUGCCAAUUAGGAUAUUUUAUAUGGG |  |  | 184 nM | 97.7 nM
